Results: ChEMBL document CHEMBL4834436, “Discovery of the S1P2 Antagonist GLPG2938 (1-[2-Ethoxy-6-(trifluoromethyl)-4-pyridyl]-3-[[5-methyl-6-[1-methyl-3-(trifluoromethyl)pyrazol-4-yl]pyridazin-3-yl]methyl]urea), a Preclinical Candidate for the Treatment of Idiopathic Pulmonary Fibrosis” (J Med Chem, 2021)
In brackets after ≈: the same amount, converted by molar mass. Activity calls are given as the source filed them. No cut-off for these calls is given here.

How the values were obtained:
[1] = Thermodynamic solubility in FaSSGF at pH 1.6; type: physicochemical; conditions: read-out: Therm_solubility
[2] = test system: Mus musculus; assay: Antifibrotic activity against intranasal bleomycin-induced C57BL/6 mouse lung fibrosis model assessed as reduction in Ashcroft score at 3 to 30 mg/kg, po twice daily for 14 days; type: functional, organism-based; conditions: dose 3-30 mg/kg, time 14.0 day
In short: (§1)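 Male C57BL/6 mice (7–8 weeks on arrival, one week acclimation) given bleomycin intranasally; prophylactic oral dosing twice daily for 14 days. Lungs scored histologically by Matsuse-modified Ashcroft score; 14–15 mice per group; Mann–Whitney vs bleomycin/vehicle.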

[3] = Clearance in beagle dog at 1 mg/kg, iv measured up to 24 hrs by LC-MS/MS analysis; type: ADME, organism-based, Canis lupus familiaris; conditions: in vivo
In short: (§2)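 Non-naive male Beagle dogs (n = 3) given 1 mg/kg iv as 10 min infusion; after 3-day washout, oral gavage 5 or 1 mg/kg in PEG400/MC 0.5% or MC 0.5% after ≥12 h fast. Jugular or cephalic blood into lithium heparin to 24 h; plasma analysed. Plasma protein binding: 5 μM compound, 4 h incubation.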

[4] = target: T1, Sphingosine 1-phosphate receptor 2 (Homo sapiens, UniProt O95136); assay: Antagonist activity at recombinant human S1P2 receptor expressed in CHO cells assessed as EC80 S1P-induced activation incubated for 4 hrs in presence of [35S]GTPgammaS by Topcount reader; type: functional, cell-based
T1 sequence (O95136 whole entry): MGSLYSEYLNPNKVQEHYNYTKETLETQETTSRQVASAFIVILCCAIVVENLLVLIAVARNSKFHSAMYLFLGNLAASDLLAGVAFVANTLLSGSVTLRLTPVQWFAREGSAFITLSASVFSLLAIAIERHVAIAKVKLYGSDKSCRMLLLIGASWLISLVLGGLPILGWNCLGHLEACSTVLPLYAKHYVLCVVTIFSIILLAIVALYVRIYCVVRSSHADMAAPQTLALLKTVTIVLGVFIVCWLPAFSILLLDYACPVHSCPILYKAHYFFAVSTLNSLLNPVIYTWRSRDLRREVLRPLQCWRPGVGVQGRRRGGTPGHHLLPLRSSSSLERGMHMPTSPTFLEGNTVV
In short: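 Membranes from stable lines overexpressing recombinant human S1P2, preincubated with PVT-WGA SPA beads, mixed with compound serial dilutions, [35S]GTPγS and S1P at EC80. Incubated 4 h at room temperature, centrifuged, scintillation counted. Antagonist mode; IC50 as geometric mean of ≥2 runs.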

[5] = Oral bioavailability in Sprague-Dawley rat at 10 mg/kg measured up to 24 hrs by LC-MS/MS analysis; type: ADME, organism-based; conditions: in vivo
In short: (§3)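 Male Sprague-Dawley rats (6–8 weeks), n = 3 per route; iv bolus 1 mg/kg in PEG200/water 60/40; gavage 5 or 10 mg/kg in PEG400/MC 0.5% after ≥12 h fast. Li-heparin plasma sampled to 24 h, LC-MS/MS, noncompartmental analysis. Plasma protein binding: 5 μM compound, 4 h incubation.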

[6] = Volume of distribution at steady state in CD1 mouse at 1 mg/kg, iv measured up to 24 hrs by LC-MS/MS analysis; type: ADME, organism-based; conditions: in vivo, read-out: Vdss
In short: (§4)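 Male CD1 mice, composite design, n = 6 per route; iv 1 mg/kg in PEG200/water 60/40, oral gavage 5 mg/kg in Tween 80/MC 0.5% or PEG400/MC 0.5% after ≥12 h fast. Li-heparin blood sampled to 24 h, plasma by LC-MS/MS; noncompartmental analysis. Plasma protein binding: 5 μM compound, 4 h incubation.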

[7] = target: T1, Sphingosine 1-phosphate receptor 2; assay: Antagonist activity at recombinant human S1P2 receptor in HFL1 cells assessed as inhibition of EC80 S1P-induced IL8 release incubated for 16 to 24 hrs in presence of 2% HSA by ELISA; type: functional, cell-based
In short: (§5)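 HFL-1 lung fibroblasts seeded in 96- or 384-well plates, then medium replaced by starvation medium with 1% heat-inactivated FBS, ±1.95% HSA (2% HSA condition), 16–24 h. 10-point 1/3 dilutions, 30 μM top final, 1 h, then S1P at EC80 (without HSA: 1 μM 96-well or 0.5 μM 384-well; with HSA: 5 or 2 μM).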

[8] = Plasma protein binding Sprague-Dawley rat plasma at 5 uM incubated for 4 hrs; type: ADME, cell-free; conditions: read-out: PPB (converted); in short: as §3
[9] = Half life in beagle dog at 1 mg/kg, iv measured up to 24 hrs by LC-MS/MS analysis; type: ADME, organism-based, Canis lupus familiaris; conditions: in vivo; in short: as §2
[10] = Plasma protein binding beagle dog plasma at 5 uM incubated for 4 hrs; type: ADME, cell-free, Canis lupus familiaris; conditions: read-out: PPB (converted); in short: as §2
[11] = Clearance in CD1 mouse at 1 mg/kg, iv measured up to 24 hrs by LC-MS/MS analysis; type: ADME, organism-based; conditions: in vivo; in short: as §4
[12] = Clearance in Sprague-Dawley rat at 1 mg/kg, iv measured up to 24 hrs by LC-MS/MS analysis; type: ADME, organism-based; conditions: in vivo; in short: as §3
[13] = target: T1, Sphingosine 1-phosphate receptor 2; assay: Antagonist activity at human S1P2 receptor expressed in CHO cells assessed as EC80 S1P-induced calcium flux measured for 3 mins by fluorescence assay; type: functional, cell-based
In short: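 Same dye-loaded, starved human S1P2-CHO cells; after agonist readout, 15 min at 37 °C, then stimulated with S1P at EC80, fluorescence read 3 min. Max/baseline ratio normalized to vehicle and S1P EC80. 10-point 1/3 dilutions from 20 μM final; IC50 derived; geometric mean of ≥2 runs.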

[14] = target: T1, Sphingosine 1-phosphate receptor 2; assay: Antagonist activity at recombinant human S1P2 receptor in HFL1 cells assessed as inhibition of EC80 S1P-induced IL8 release measured as unbound concentration incubated for 16 to 24 hrs in presence of 2% HSA by ELISA; type: functional, cell-based; conditions: filed as antagonist, time 16-24 hrs
In short: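 IL8 IC50 from the 2% HSA condition converted to free IC50 = IC50 × fu,medium, where fu,medium is estimated from human plasma protein binding fraction unbound and the serum percentage used in the assay.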

[15] = Half life in Sprague-Dawley rat at 1 mg/kg, iv measured up to 24 hrs by LC-MS/MS analysis; type: ADME, organism-based; conditions: in vivo; in short: as §3
[16] = Oral bioavailability in CD1 mouse at 5 mg/kg measured up to 24 hrs by LC-MS/MS analysis; type: ADME, organism-based; conditions: in vivo; in short: as §4
[17] = Intrinsic clearance unbound in mouse liver microsomes at 1 uM […] by LC-MS/MS analysis; type: ADME, Microsome
[18] = target: T1, Sphingosine 1-phosphate receptor 2; assay: Antagonist activity at recombinant human S1P2 receptor in HFL1 cells assessed as inhibition of EC80 S1P-induced IL8 release incubated for 16 to 24 hrs in absence of HSA by ELISA; type: functional, cell-based; in short: as §5
[19] = Plasma protein binding CD1 mouse plasma at 5 uM incubated for 4 hrs; type: ADME, cell-free; conditions: read-out: PPB (converted); in short: as §4
[20] = Volume of distribution at steady state in beagle dog at 1 mg/kg, iv measured up to 24 hrs by LC-MS/MS analysis; type: ADME, organism-based, Canis lupus familiaris; conditions: in vivo, read-out: Vdss; in short: as §2
[21] = Thermodynamic solubility in FaSSIF; type: physicochemical; conditions: read-out: Therm_solubility
[22] = Volume of distribution at steady state in Sprague-Dawley rat at 1 mg/kg, iv measured up to 24 hrs by LC-MS/MS analysis; type: ADME, organism-based; conditions: in vivo, read-out: Vdss; in short: as §3
[23] = Oral bioavailability in beagle dog at 1 mg/kg measured up to 24 hrs by LC-MS/MS analysis; type: ADME, organism-based, Canis lupus familiaris; conditions: in vivo; in short: as §2
[24] = Intrinsic clearance unbound in human liver microsomes at 1 uM […] by LC-MS/MS analysis; type: ADME, Microsome
[25] = Half life in CD1 mouse at 1 mg/kg, iv measured up to 24 hrs by LC-MS/MS analysis; type: ADME, organism-based; conditions: in vivo; in short: as §4
[26] = target: T1, Sphingosine 1-phosphate receptor 2; assay: Displacement of radio labeled-SIP from human recombinant S1P2 receptor expressed in CHO cell membranes […] by radioligand based competition binding assay; set-up: species or system Membrane
[27] = target: T1, Sphingosine 1-phosphate receptor 2; assay: Agonist activity at human S1P2 receptor expressed in CHO cells assessed as calcium flux measured for 3 mins by fluorescence assay; type: functional, cell-based; conditions: read-out: IC50 (the source's name)
In short: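 CHO cells stably overexpressing human S1P2, seeded overnight at 37 °C/5% CO2, washed and starved 1 h in F-12 with 0.1% fatty-acid-free BSA, loaded with Fluo 8 dye with 5 mM probenecid. Compound added, fluorescence read 3 min; max/baseline ratio normalized to vehicle and S1P EC100. 10-point 1/3 dilutions from 23.3 μM final; EC50 derived; geometric mean of ≥2 runs.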

[28] = test system: Mus musculus; assay: Antifibrotic activity against intranasal bleomycin-induced C57BL/6 mouse lung fibrosis model assessed as reduction in Ashcroft score at 50 mg/kg, po twice daily for 14 days; type: functional, organism-based; conditions: time 14.0 day; in short: as §1
[29] = target: CYP3A4 (Homo sapiens, UniProt P08684); assay: Inhibition of recombinant CYP3A4 (unknown origin) at 10 uM; type: ADME
CYP3A4, sequence (P08684 whole entry): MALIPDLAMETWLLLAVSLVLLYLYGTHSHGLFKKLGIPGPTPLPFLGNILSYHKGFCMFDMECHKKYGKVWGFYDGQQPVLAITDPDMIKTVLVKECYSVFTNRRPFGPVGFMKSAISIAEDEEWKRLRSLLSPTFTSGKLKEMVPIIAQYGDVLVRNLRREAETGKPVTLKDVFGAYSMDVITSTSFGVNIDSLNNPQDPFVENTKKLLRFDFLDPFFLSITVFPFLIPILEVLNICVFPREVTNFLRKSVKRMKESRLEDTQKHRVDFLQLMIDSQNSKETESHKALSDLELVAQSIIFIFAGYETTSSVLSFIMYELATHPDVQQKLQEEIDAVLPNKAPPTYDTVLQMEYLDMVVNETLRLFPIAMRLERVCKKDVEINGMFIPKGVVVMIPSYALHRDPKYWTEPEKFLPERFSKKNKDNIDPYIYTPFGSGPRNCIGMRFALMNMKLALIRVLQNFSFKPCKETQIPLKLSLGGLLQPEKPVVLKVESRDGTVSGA

[30] = target: CYP2C19 (Homo sapiens, UniProt P33261); assay: Inhibition of recombinant CYP2C19 (unknown origin) at 10 uM; type: ADME
CYP2C19, sequence (P33261 whole entry): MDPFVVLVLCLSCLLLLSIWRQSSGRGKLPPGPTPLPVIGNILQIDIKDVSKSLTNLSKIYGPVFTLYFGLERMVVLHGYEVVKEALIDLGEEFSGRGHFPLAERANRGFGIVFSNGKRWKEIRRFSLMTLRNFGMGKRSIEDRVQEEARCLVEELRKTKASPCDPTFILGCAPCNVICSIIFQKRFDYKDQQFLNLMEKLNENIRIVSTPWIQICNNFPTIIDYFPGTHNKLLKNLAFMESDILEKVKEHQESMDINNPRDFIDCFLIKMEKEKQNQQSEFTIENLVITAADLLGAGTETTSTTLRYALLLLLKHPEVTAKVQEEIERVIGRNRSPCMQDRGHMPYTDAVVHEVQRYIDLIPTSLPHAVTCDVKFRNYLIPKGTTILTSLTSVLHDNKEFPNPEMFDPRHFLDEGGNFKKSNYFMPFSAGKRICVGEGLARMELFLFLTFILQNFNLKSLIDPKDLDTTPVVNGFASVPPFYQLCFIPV

[31] = target: CYP2C9 (Homo sapiens, UniProt P11712); assay: Inhibition of recombinant CYP2C9 (unknown origin) at 10 uM; type: ADME
CYP2C9, sequence (P11712 whole entry): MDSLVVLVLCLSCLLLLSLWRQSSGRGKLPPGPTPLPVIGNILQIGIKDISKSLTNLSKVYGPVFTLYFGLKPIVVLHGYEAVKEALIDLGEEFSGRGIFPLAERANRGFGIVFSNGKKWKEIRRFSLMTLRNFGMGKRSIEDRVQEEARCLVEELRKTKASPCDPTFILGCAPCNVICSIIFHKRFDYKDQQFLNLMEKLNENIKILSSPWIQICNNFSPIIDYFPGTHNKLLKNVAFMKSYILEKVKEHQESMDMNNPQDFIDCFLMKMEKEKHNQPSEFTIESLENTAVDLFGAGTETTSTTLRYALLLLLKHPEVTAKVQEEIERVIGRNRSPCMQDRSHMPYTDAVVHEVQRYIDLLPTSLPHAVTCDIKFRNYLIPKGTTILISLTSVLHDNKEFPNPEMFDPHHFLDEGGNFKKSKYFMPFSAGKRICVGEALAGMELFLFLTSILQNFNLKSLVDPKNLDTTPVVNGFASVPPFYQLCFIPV

CCOc1nc(C)cc(NC(=O)NCc2cc(C)c(-c3cn(C)nc3C(F)(F)F)nn2)c1C
solubility thermodynamic [1]: 505 µg/mL (≈ 1090 µM)
Activity [2]: Active
clearance [3]: 11 mL/min/kg
IC50 [4]: 16000 nM
bioavailability [5]: 84%
Vd [6]: 0.47 L/kg
IC50 [7]: 49 nM
fraction unbound at 4 h, 5 µM [8]: 0.004
half-life [9]: 1.6 h
fraction unbound at 4 h, 5 µM [10]: 0.022
clearance [11]: 12.2 mL/min/kg
clearance [12]: 6.17 mL/min/kg
IC50 [13]: 4500 nM
fIC50 [14]: 1.3 nM
half-life [15]: 1 h
bioavailability [16]: 29%
CL free [17]: 283 mL/min/kg
IC50 [18]: 16 nM
fraction unbound at 4 h, 5 µM [19]: 0.014
Vd [20]: 1.5 L/kg
solubility thermodynamic [21]: 15 µg/mL (≈ 32.4 µM)
Vd [22]: 0.54 L/kg
bioavailability [23]: 39%
CL free [24]: 36.7 mL/min/kg
half-life [25]: 0.45 h

CCOC(=O)c1cc(C)cc(NNC(=O)Nc2cc(Cl)nc(Cl)c2)n1
IC50 [26]: 300 nM
IC50 [4]: 2100 nM
IC50 [13]: 760 nM
EC50 [27]: > 23000 nM

Cc1ccc(=O)n(-c2ccccc2)c1
Activity [28]: Active

CCOc1cc(NC(=O)NCc2cc(C)c(-c3cn(C)nc3C(F)(F)F)cn2)cc(Cl)n1
IC50 [4]: 22000 nM
inhibition at 10 µM [29]: 83%
inhibition at 10 µM [30]: 100%
IC50 [13]: 11 nM
inhibition at 10 µM [31]: 83%
CL free [17]: 450 mL/min/kg
IC50 [18]: 22 nM
CL free [24]: 150 mL/min/kg

CCOc1nc(Cl)cc(NC(=O)NCc2cc(C)c(-c3cn(C)nc3C(F)(F)F)nn2)c1C
IC50 [4]: 15000 nM
IC50 [7]: 32 nM
IC50 [13]: 8800 nM
fIC50 [14]: 0.16 nM
CL free [17]: < 533 mL/min/kg
IC50 [18]: 15 nM
CL free [24]: < 127 mL/min/kg
